Laboratory results as given in paper PMC12663558 (Scientific Reports, 2025).

What was measured:
CT-DNA (calf thymus DNA) = assay: UV-Vis titration with CT-DNA; format: binding; conditions: 298 K; for apparent binding constant Kapp with CT-DNA: UV-Vis titration, Tris-HCl pH 7.2; for standard Gibbs free energy change ΔG° of CT-DNA binding: ΔG° = -RTlnKapp
Procedure, shortened: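 CT-DNA stock was 1.5 mg/mL in Tris-HCl pH 7.2, made at 4 °C, with A260/A280 of 1.8–1.9; it was quantified by ε260 = 6600 M−1cm−1. 50 µL of stock was added to 1.45 mL buffer. Test compound (10−4 M stock in water) was added stepwise up to 9.09–13.29 µM, with 2 min at 298 K per step and absorbance read at 260 nm. Kapp = intercept/slope of the 1/(A−A0) versus 1/[Ligand] plot. ΔG° = −RTlnKapp at 298 K.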

[1] = target: bovine serum albumin (BSA) (Bos taurus, UniProt P02769); assay: UV-Vis titration with BSA; format: binding; conditions: for standard Gibbs free energy change ΔG° of BSA binding: 298 K, ΔG° = -RTlnKapp
Procedure, shortened: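 BSA stock was 3 mg/mL in Tris-HCl pH 7.2, made at 4 °C and quantified by ε280 = 44,300 M−1cm−1; 500 µL of stock was diluted with 1.00 mL buffer. Test compound (10−4 M stock in water) was added stepwise up to 6.83–10.18 µM, with 2 min equilibration at 298 K per step and readings at 280 nm. Kapp = intercept/slope of 1/(A−A0) versus 1/[Ligand]. ΔG° = −RTlnKapp (R 1.987 cal mol−1 K−1, T 298 K).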

Lipophilicity = format: physicochemical; conditions: 2-octanol/water
Procedure, shortened: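 Shake-flask partition used 2-octanol and doubly distilled water 1:1 v/v (10 mL total) with 0.001 g test compound. The mixture was shaken overnight, left to equilibrate 1 h, and the phases separated. Compound in each phase was quantified by UV-Vis. log P was taken from the octanol/water concentration ratio.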

[2] = DPPH free radical scavenging assay; format: biochemical; conditions: standard control, compared with 3a-c
Procedure, shortened: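 DPPH stock was 0.1 mM in ethanol. Test compound solutions at 10, 25, 50, 100, 250, 500 and 1000 µg/mL (concentrations before mixing) were each mixed 1:1 v/v with the DPPH solution. Mixtures were vortexed 10 s and kept in the dark at room temperature for 30 min, then absorbance was read at 517 nm. Ascorbic acid was the reference antioxidant. Scavenging was calculated from absorbance by equation.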

DNA = conditions: traditional intercalators, typical range; cited from earlier work

Chain of bovine serum albumin (BSA) (P02769 25-607): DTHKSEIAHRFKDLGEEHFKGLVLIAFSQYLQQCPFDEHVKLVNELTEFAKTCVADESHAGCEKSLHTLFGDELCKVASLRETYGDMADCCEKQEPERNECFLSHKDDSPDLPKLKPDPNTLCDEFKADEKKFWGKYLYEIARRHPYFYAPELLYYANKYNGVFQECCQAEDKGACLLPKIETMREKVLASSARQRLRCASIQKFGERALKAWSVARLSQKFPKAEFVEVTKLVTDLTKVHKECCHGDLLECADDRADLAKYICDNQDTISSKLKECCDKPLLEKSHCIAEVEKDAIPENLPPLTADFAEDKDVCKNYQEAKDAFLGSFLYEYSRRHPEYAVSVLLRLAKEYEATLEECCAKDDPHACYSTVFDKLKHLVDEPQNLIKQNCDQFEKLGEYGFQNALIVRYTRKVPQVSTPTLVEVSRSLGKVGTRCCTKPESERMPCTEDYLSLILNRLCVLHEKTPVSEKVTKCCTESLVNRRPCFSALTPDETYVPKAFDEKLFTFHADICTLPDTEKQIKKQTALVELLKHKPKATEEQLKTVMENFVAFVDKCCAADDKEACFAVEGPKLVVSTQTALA

Molecule | apparent binding constant Kapp with CT-DNA (CT-DNA (calf thymus DNA)) | standard Gibbs free energy change ΔG° of CT-DNA binding (CT-DNA (calf thymus DNA)) | Kd [1] | standard Gibbs free energy change ΔG° of BSA binding [1] | logP (Lipophilicity) | DPPH free radical scavenging activity (in words) [2] | binding constant Kb with DNA (DNA)
O=C1Nc2ccccc2/C1=N/N=C/c1cccc([N+](=O)[O-])c1 [3a, (Z)−3-(((E)−3-nitrobenzylidene)hydrazineylidene)indolin-2-one] | 1.01 × 10^4 M^− 1 | -5.46 kcal/mol | 151 µM | -5.21 kcal/mol | 1.29 | – | –
COc1ccccc1/C=N/N=C1\C(=O)Nc2ccccc21 [3b, (Z)−3-(((E)−2-methoxybenzylidene)hydrazineylidene)indolin-2-one] | 1.17 × 10^4 M^− 1 | -5.55 kcal/mol | 136 µM | -5.27 kcal/mol | 2.3 | – | –
O=C1O[C@H]([C@@H](O)CO)C(O)=C1O [ascorbic acid, Ascorbic acid] | – | – | – | – | – | highest scavenging activity | –
CC[n+]1c(-c2ccccc2)c2cc(N)ccc2c2ccc(N)cc21 [ethidium bromide] | – | – | – | – | – | – | 10^6 to 10^7 M^− 1
[Ru(phen)DPPZ] | – | – | – | – | – | – | 10^6 to 10^7 M^− 1
